Measured values published in ChEMBL document CHEMBL3046951, “Volatile constituents from the leaves of Callicarpa japonica Thunb. and their antibacterial activities” (2004).

Legend:
Format in all cases: functional
Salmonella typhimurium [1] = test: Antimicrobial activity against Salmonella enterica subsp. enterica serovar Typhimurium ATCC 14028 assessed as growth inhibition rate at 678.64 mg/l after 72 hr by spectrophotometry; conditions: ATCC 14028, 72 h, read-out: GI
Salmonella typhimurium [2] = test: Antimicrobial activity against Salmonella enterica subsp. enterica serovar Typhimurium ATCC 14028 assessed as growth inhibition rate at 135.68 mg/l after 72 hr by spectrophotometry; conditions: ATCC 14028, 72 h, read-out: GI
In short: (§1)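 Salmonella Typhimurium ATCC 14028 grown in nutrient broth at 30 °C, precultured 24 h, then subcultured 1:100 for 18 h before testing. Single volatile compounds (>95% pure) were added. OD was read every 24 h over 72 h in a Bioscreen C, with 10% Tween 80 as the comparison control.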

Salmonella typhimurium [3] = test: Antimicrobial activity against Salmonella enterica subsp. enterica serovar Typhimurium ATCC 14028 assessed as growth inhibition rate at 67.88 mg/l after 72 hr by spectrophotometry; conditions: ATCC 14028, 72 h, read-out: GI
Salmonella typhimurium [4] = test: Antimicrobial activity against Salmonella enterica subsp. enterica serovar Typhimurium ATCC 14028 assessed as growth inhibition rate at 25.52 mg/l after 72 hr by spectrophotometry; conditions: ATCC 14028, 72 h, read-out: GI; in short: as §1
Salmonella typhimurium [5] = test: Antimicrobial activity against Salmonella enterica subsp. enterica serovar Typhimurium ATCC 14028 assessed as growth inhibition rate at 12.48 mg/l after 72 hr by spectrophotometry; conditions: ATCC 14028, 72 h, read-out: GI; in short: as §1
Bacillus cereus [6] = test: Antimicrobial activity against Bacillus cereus ATCC 11778 assessed as growth inhibition rate at 678.64 mg/l after 72 hr by spectrophotometry; conditions: ATCC 11778, 72 h, read-out: GI
In short: (§2)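 Pure volatile compounds (purity >95%; one at 90%) were tested against B. cereus ATCC 11778. The strain was grown at 30 °C in nutrient broth for 24 h, then subcultured for 18 h. Optical density was read in a Bioscreen C every 24 h for 72 h, with 10% Tween 80 as the control.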

Bacillus cereus [7] = test: Antimicrobial activity against Bacillus cereus ATCC 11778 assessed as growth inhibition rate at 135.68 mg/l after 72 hr by spectrophotometry; conditions: ATCC 11778, 72 h, read-out: GI; in short: as §2
Bacillus cereus [8] = test: Antimicrobial activity against Bacillus cereus ATCC 11778 assessed as growth inhibition rate at 67.88 mg/l after 72 hr by spectrophotometry; conditions: ATCC 11778, 72 h, read-out: GI; in short: as §2
Bacillus cereus [9] = test: Antimicrobial activity against Bacillus cereus ATCC 11778 assessed as growth inhibition rate at 25.52 mg/l after 72 hr by spectrophotometry; conditions: ATCC 11778, 72 h, read-out: GI; in short: as §2
Bacillus cereus [10] = test: Antimicrobial activity against Bacillus cereus ATCC 11778 assessed as growth inhibition rate at 12.48 mg/l after 72 hr by spectrophotometry; conditions: ATCC 11778, 72 h, read-out: GI; in short: as §2
Listeria monocytogenes [11] = test: Antimicrobial activity against Listeria monocytogenes ATCC 19111 assessed as growth inhibition rate at 339.32 mg/l after 72 hr by spectrophotometry; conditions: ATCC 19111, 72 h, read-out: GI
In short: (§3)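 L. monocytogenes was grown at 30 °C in tryptic soy broth, subcultured for 18 h, and exposed to pure volatile compounds (>95% purity). Growth was followed by Bioscreen C optical density every 24 h for 72 h against a 10% Tween 80 control.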

Escherichia coli [12] = test: Antimicrobial activity against Escherichia coli O157:H7 ATCC 43894 assessed as growth inhibition rate at 678.64 mg/l after 72 hr by spectrophotometry; conditions: O157:H7 ATCC 43894, 72 h, read-out: GI
In short: (§4)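 Authentic volatiles (>95% purity; 2,4-heptadienal 90%) tested against 18 h subcultures. Growth media: E. coli O157:H7 and S. aureus in tryptic soy broth at 37 °C; L. monocytogenes in tryptic soy broth at 30 °C; V. parahaemolyticus in tryptic soy broth + 3% NaCl at 37 °C; S. typhimurium in nutrient broth at 30 °C. Bioscreen C OD every 24 h for 72 h versus 10% Tween 80 control.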

Escherichia coli [13] = test: Antimicrobial activity against Escherichia coli O157:H7 ATCC 43894 assessed as growth inhibition rate at 135.68 mg/l after 72 hr by spectrophotometry; conditions: O157:H7 ATCC 43894, 72 h, read-out: GI
Escherichia coli [14] = test: Antimicrobial activity against Escherichia coli O157:H7 ATCC 43894 assessed as growth inhibition rate at 67.88 mg/l after 72 hr by spectrophotometry; conditions: O157:H7 ATCC 43894, 72 h, read-out: GI; in short: as §4
Escherichia coli [15] = test: Antimicrobial activity against Escherichia coli O157:H7 ATCC 43894 assessed as growth inhibition rate at 25.52 mg/l after 72 hr by spectrophotometry; conditions: O157:H7 ATCC 43894, 72 h, read-out: GI
Escherichia coli [16] = test: Antimicrobial activity against Escherichia coli O157:H7 ATCC 43894 assessed as growth inhibition rate at 12.48 mg/l after 72 hr by spectrophotometry; conditions: O157:H7 ATCC 43894, 72 h, read-out: GI
Staphylococcus aureus [17] = test: Antimicrobial activity against Staphylococcus aureus ATCC 25923 assessed as growth inhibition rate at 678.64 mg/l after 72 hr by spectrophotometry; conditions: ATCC 25923, 72 h, read-out: GI
Staphylococcus aureus [18] = test: Antimicrobial activity against Staphylococcus aureus ATCC 25923 assessed as growth inhibition rate at 135.68 mg/l after 72 hr by spectrophotometry; conditions: ATCC 25923, 72 h, read-out: GI
Staphylococcus aureus [19] = test: Antimicrobial activity against Staphylococcus aureus ATCC 25923 assessed as growth inhibition rate at 67.88 mg/l after 72 hr by spectrophotometry; conditions: ATCC 25923, 72 h, read-out: GI
Staphylococcus aureus [20] = test: Antimicrobial activity against Staphylococcus aureus ATCC 25923 assessed as growth inhibition rate at 25.52 mg/l after 72 hr by spectrophotometry; conditions: ATCC 25923, 72 h, read-out: GI
Staphylococcus aureus [21] = test: Antimicrobial activity against Staphylococcus aureus ATCC 25923 assessed as growth inhibition rate at 12.48 mg/l after 72 hr by spectrophotometry; conditions: ATCC 25923, 72 h, read-out: GI
Vibrio parahaemolyticus [22] = test: Antimicrobial activity against Vibrio parahaemolyticus ATCC 33844 assessed as growth inhibition rate at 339.32 mg/l after 72 hr by spectrophotometry; conditions: ATCC 33844, 72 h, read-out: GI
Salmonella typhimurium [23] = test: Antimicrobial activity against Salmonella enterica subsp. enterica serovar Typhimurium ATCC 14028 assessed as growth inhibition rate at 339.32 mg/l after 72 hr by spectrophotometry; conditions: ATCC 14028, 72 h, read-out: GI; in short: as §1
Escherichia coli [24] = test: Antimicrobial activity against Escherichia coli O157:H7 ATCC 43894 assessed as growth inhibition rate at 339.32 mg/l after 72 hr by spectrophotometry; conditions: O157:H7 ATCC 43894, 72 h, read-out: GI
Staphylococcus aureus [25] = test: Antimicrobial activity against Staphylococcus aureus ATCC 25923 assessed as growth inhibition rate at 339.32 mg/l after 72 hr by spectrophotometry; conditions: ATCC 25923, 72 h, read-out: GI
Listeria monocytogenes [26] = test: Antimicrobial activity against Listeria monocytogenes ATCC 19111 assessed as growth inhibition rate at 12.48 mg/l after 72 hr by spectrophotometry; conditions: ATCC 19111, 72 h, read-out: GI; in short: as §3
Vibrio parahaemolyticus [27] = test: Antimicrobial activity against Vibrio parahaemolyticus ATCC 33844 assessed as growth inhibition rate at 12.48 mg/l after 72 hr by spectrophotometry; conditions: ATCC 33844, 72 h, read-out: GI
Listeria monocytogenes [28] = test: Antimicrobial activity against Listeria monocytogenes ATCC 19111 assessed as growth inhibition rate at 678.64 mg/l after 72 hr by spectrophotometry; conditions: ATCC 19111, 72 h, read-out: GI
In short: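 Pure volatile compounds (>95% purity) tested on Listeria monocytogenes ATCC 19111 in tryptic soy broth at 30 °C. Inoculum: 24 h culture subcultured (0.1 mL into 9.9 mL broth) and grown 18 h. Growth followed by Bioscreen C optical density every 24 h for 72 h against a 10% Tween 80 control.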

Listeria monocytogenes [29] = test: Antimicrobial activity against Listeria monocytogenes ATCC 19111 assessed as growth inhibition rate at 135.68 mg/l after 72 hr by spectrophotometry; conditions: ATCC 19111, 72 h, read-out: GI; in short: as §3
Listeria monocytogenes [30] = test: Antimicrobial activity against Listeria monocytogenes ATCC 19111 assessed as growth inhibition rate at 67.88 mg/l after 72 hr by spectrophotometry; conditions: ATCC 19111, 72 h, read-out: GI; in short: as §3
Listeria monocytogenes [31] = test: Antimicrobial activity against Listeria monocytogenes ATCC 19111 assessed as growth inhibition rate at 25.52 mg/l after 72 hr by spectrophotometry; conditions: ATCC 19111, 72 h, read-out: GI; in short: as §3
Vibrio parahaemolyticus [32] = test: Antimicrobial activity against Vibrio parahaemolyticus ATCC 33844 assessed as growth inhibition rate at 678.64 mg/l after 72 hr by spectrophotometry; conditions: ATCC 33844, 72 h, read-out: GI
Vibrio parahaemolyticus [33] = test: Antimicrobial activity against Vibrio parahaemolyticus ATCC 33844 assessed as growth inhibition rate at 135.68 mg/l after 72 hr by spectrophotometry; conditions: ATCC 33844, 72 h, read-out: GI
Vibrio parahaemolyticus [34] = test: Antimicrobial activity against Vibrio parahaemolyticus ATCC 33844 assessed as growth inhibition rate at 67.88 mg/l after 72 hr by spectrophotometry; conditions: ATCC 33844, 72 h, read-out: GI
Vibrio parahaemolyticus [35] = test: Antimicrobial activity against Vibrio parahaemolyticus ATCC 33844 assessed as growth inhibition rate at 25.52 mg/l after 72 hr by spectrophotometry; conditions: ATCC 33844, 72 h, read-out: GI
Bacillus cereus [36] = test: Antimicrobial activity against Bacillus cereus ATCC 11778 assessed as growth inhibition rate at 339.32 mg/l after 72 hr by spectrophotometry; conditions: ATCC 11778, 72 h, read-out: GI; in short: as §2

## C=C[C@H](O)CCCCC
Salmonella typhimurium [1]
  inhibition of growth at 678.64 µg/mL: 98.4%
Salmonella typhimurium [2]
  inhibition of growth at 135.68 µg/mL: 25.4%
Salmonella typhimurium [3]
  inhibition of growth at 67.88 µg/mL: 17.7%
Salmonella typhimurium [4]
  inhibition of growth at 25.52 µg/mL: 16.7%
Salmonella typhimurium [5]
  inhibition of growth at 12.48 µg/mL: 18.2%
Bacillus cereus [6]
  inhibition of growth at 678.64 µg/mL: 90.8%
Bacillus cereus [7]
  inhibition of growth at 135.68 µg/mL: 7.6%
Bacillus cereus [8]
  inhibition of growth at 67.88 µg/mL: 4.2%
Bacillus cereus [9]
  inhibition of growth at 25.52 µg/mL: 0%
Bacillus cereus [10]
  inhibition of growth at 12.48 µg/mL: 0%
Listeria monocytogenes [11]
  inhibition of growth at 339.32 µg/mL: 27.3%
Escherichia coli [12]
  inhibition of growth at 678.64 µg/mL: 96.5%
Escherichia coli [13]
  inhibition of growth at 135.68 µg/mL: 8.9%
Escherichia coli [14]
  inhibition of growth at 67.88 µg/mL: 7.9%
Escherichia coli [15]
  inhibition of growth at 25.52 µg/mL: 6.3%
Escherichia coli [16]
  inhibition of growth at 12.48 µg/mL: 8.3%
Staphylococcus aureus [17]
  inhibition of growth at 678.64 µg/mL: 80.6%
Staphylococcus aureus [18]
  inhibition of growth at 135.68 µg/mL: 8.7%
Staphylococcus aureus [19]
  inhibition of growth at 67.88 µg/mL: 5.7%
Staphylococcus aureus [20]
  inhibition of growth at 25.52 µg/mL: 6.6%
Staphylococcus aureus [21]
  inhibition of growth at 12.48 µg/mL: 3.6%
Vibrio parahaemolyticus [22]
  inhibition of growth at 339.32 µg/mL: 90.4%
Salmonella typhimurium [23]
  inhibition of growth at 339.32 µg/mL: 79.1%
Escherichia coli [24]
  inhibition of growth at 339.32 µg/mL: 87.2%
Staphylococcus aureus [25]
  inhibition of growth at 339.32 µg/mL: 50.2%
Listeria monocytogenes [26]
  inhibition of growth at 12.48 µg/mL: 5.4%
Vibrio parahaemolyticus [27]
  inhibition of growth at 12.48 µg/mL: 11.1%
Listeria monocytogenes [28]
  inhibition of growth at 678.64 µg/mL: 39.8%
Listeria monocytogenes [29]
  inhibition of growth at 135.68 µg/mL: 8.2%
Listeria monocytogenes [30]
  inhibition of growth at 67.88 µg/mL: 5%
Listeria monocytogenes [31]
  inhibition of growth at 25.52 µg/mL: 6.7%
Vibrio parahaemolyticus [32]
  inhibition of growth at 678.64 µg/mL: 98.8%
Vibrio parahaemolyticus [33]
  inhibition of growth at 135.68 µg/mL: 21.5%
Vibrio parahaemolyticus [34]
  inhibition of growth at 67.88 µg/mL: 13.5%
Vibrio parahaemolyticus [35]
  inhibition of growth at 25.52 µg/mL: 14.3%
Bacillus cereus [36]
  inhibition of growth at 339.32 µg/mL: 54.6%
